Rows were chosen to be rich in hits. Some 12% of all compounds tested hit in one or more screens of this group.
ABCB1 block = inhibitors of human ABCB1 transporter, ABCG2 counter-screen; P08183; CCRF-Adr cells, JC-1 efflux, flow cytometry; inhibition, % at 6.6 µM; 190,000 compounds, 0.067% hits; AID 1326; in the data active = inhibition above about 40%;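 note: higher value means more JC-1 retained so stronger ABCB1 efflux block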
WT yeast gro inh = growth inhibition of WT yeast, mitochondrial fusion screen. mitochondrial fusion phenotypic screen, WT strain. 190,000 compounds, 2.1% hits. AID 1362. inhibition, % at 10 µM; in the data active = inhibition above about 58%; tested in S. cerevisiae
ABCG2 inh = inhibitors of human ABCG2 transporter, ABCB1 counter-screen; Q9UNQ0; IgMXP3 cells, JC-1 efflux, flow cytometry; inhibition, % at 6.6 µM; 190,000 compounds, 0.1% hits; AID 1325;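 active = inhibition above 80%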
Target sequence (Q9UNQ0 whole entry, looked up): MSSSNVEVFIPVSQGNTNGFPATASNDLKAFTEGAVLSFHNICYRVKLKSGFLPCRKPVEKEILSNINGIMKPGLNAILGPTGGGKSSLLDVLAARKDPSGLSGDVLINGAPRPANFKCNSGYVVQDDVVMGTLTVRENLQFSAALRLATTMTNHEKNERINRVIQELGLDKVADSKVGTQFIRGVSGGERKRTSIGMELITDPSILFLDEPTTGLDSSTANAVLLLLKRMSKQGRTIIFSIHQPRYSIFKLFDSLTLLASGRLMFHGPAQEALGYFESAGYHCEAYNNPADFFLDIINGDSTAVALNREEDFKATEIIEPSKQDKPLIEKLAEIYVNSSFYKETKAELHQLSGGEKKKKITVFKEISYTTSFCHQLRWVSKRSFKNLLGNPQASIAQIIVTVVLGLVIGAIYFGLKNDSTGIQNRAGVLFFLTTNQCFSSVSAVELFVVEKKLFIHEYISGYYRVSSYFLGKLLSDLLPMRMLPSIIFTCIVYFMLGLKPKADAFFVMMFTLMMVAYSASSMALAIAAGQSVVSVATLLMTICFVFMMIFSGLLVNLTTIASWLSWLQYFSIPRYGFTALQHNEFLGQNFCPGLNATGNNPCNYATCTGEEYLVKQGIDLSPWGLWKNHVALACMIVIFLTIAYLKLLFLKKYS
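Times: 10 min at 25 °C | Test system: Two drug-resistant human cell lines, ABCG2 and ABCB1 | Quantity: 3 million cells/mL final, two lines in 1:1 ratio | Signal: Flow cytometry, 530 nm JC-1 signal | Dosing: Compound at 6.6 µM | Controls: Nicardipine and DMSO wells | Reagent: JC-1 as fluorescent efflux pump substrate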
Lmaj promast = reduces viability of Leishmania major promastigotes | inhibition, % at 10 µM | AID 1063 | resazurin fluorescence viability | 200,000 compounds, 9% hits; in the data active = inhibition above about 50%;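 note: promastigotes grown with compound for 44 hours at 28 °C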
RAM inhibit = blocks the yeast RAM network. S. cerevisiae dse1pr::URA3 reporter, 5-FOA growth OD615, 2 d; analog-sensitive cbk1-as2 kinase mutant strain. 190,000 compounds, 1.8% hits. inhibition, % at 50 µM. AID 868;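 active = inhibition above a set limit, 3 SD over mean compound inhibition, cut at about 8.4% in these data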;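 note: inhibition rescues growth on 5-FOA so higher OD means more RAM inhibition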
Hits are given with their value; n = inactive; x = not tested or not shown.

SMILES	ABCB1 block	WT yeast gro inh	ABCG2 inh	Lmaj promast	RAM inhibit
COc1cccc2cc(C(=O)NCCc3c[nH]c4ccccc34)c(=O)oc12	n	n	n	n	n
Cc1ccc(C(=O)OCC(=O)NC2CCCCC2)s1	n	n	n	n	n
COn1c(-c2ccc(Cl)cc2)nc2ccc(Cl)cc21	n	n	n	n	10.8
CCCCC(CCC(=O)Nc1ccccc1C(=O)OCC)C(=O)O (stereo not drawn)	n	n	n	n	n
CN(C)c1cc[n+](CC(=O)c2ccc(-c3ccccc3)cc2)cc1	n	72.9	n	100.1	n
COc1cc(-c2nnc(SCC(=O)OC3CCCCC3)o2)cc(OC)c1OC	n	n	n	n	9.0
CSc1ccccc1NC(=O)CO/N=C(\C)c1cc2ccccc2o1	n	n	n	95.3	9.2
COc1ccc(-c2n[nH]c(C)c2-c2cnn(-c3ccccc3)c2)c(O)c1	n	n	n	n	n
CC(SCc1ccccc1)C(=O)N/N=C/c1ccc2c(c1)OCO2 (stereo not drawn)	n	n	n	75	n
Cc1cc(C)c2sc(N(CCCN(C)C)C(=O)COc3ccc(Cl)cc3)nc2c1	n	88.8	n	n	n
O=C(N/N=C/c1cc2c(cc1Br)OCO2)c1c[nH]c2ccccc12	n	n	n	80	n
Cc1cccc(C)c1-n1c(C)nn(CC#N)c1=O	n	n	n	n	n
O=C(COC(=O)C12CC3CC(CC(C3)C1)C2)NC12CC3CC(CC(C3)C1)C2	n	80	n	n	n
OCC1CCCCN1C(=S)Nc1cccc(Cl)c1 (stereo not drawn)	n	n	n	n	n
O=C(COc1ccc(Br)cc1Cl)NC1CCCCC1	x	n	n	n	8.9
COc1ccc(NC2CC(=O)N(c3cc([N+](=O)[O-])ccc3C)C2=O)cc1 (stereo not drawn)	n	n	n	n	n
CCCC(=O)NC(=S)Nc1ccc(NC(=O)C(C)C)c(OC)c1	n	n	n	n	n
Cc1ccc(C)c(NC(=O)C(=O)NCc2ccccn2)c1	n	n	n	64.3	n
COc1ccc2c(Cl)c(C(=O)N/N=C/c3ccc4c(c3)OCO4)sc2c1	n	n	n	97	n
CCn1nc(C)cc1C(=O)N1CCCC(CCC(=O)NCc2ccccc2F)C1 (stereo not drawn)	n	n	n	n	n
Cc1ccc(NC(=O)CSc2nnc(-c3cccs3)o2)cc1S(=O)(=O)N(C)C	n	n	n	n	n
CC(C)c1ccccc1NC(=S)NN(Cc1ccccc1)c1ccccc1	n	62	n	54	n
CNCCCOc1ccc(C)cc1Br	n	n	n	n	n
C=CCNCCOCCOc1ccc(C)cc1Br	n	n	n	98.7	n
CC#C[C@]1(O)CC[C@H]2[C@@H]3CCC4=CC(=O)CCC4=C3[C@@H](c3ccc(N(C)C)cc3)C[C@@]21C	n	87.0	n	n	n
SMILES	ABCB1 block	WT yeast gro inh	ABCG2 inh	Lmaj promast	RAM inhibit
Nc1nnc(SCC(=O)Nc2sc3c(c2C(=O)c2ccccc2)CCCC3)s1	n	n	n	57	n
COc1ccc(CCN(Cc2cccs2)S(=O)(=O)c2ccc(S(=O)(=O)N(C)C3CCCCC3)cc2)cc1OC	n	n	n	n	n
CCOC(=O)C1(Cc2cccc(OC)c2)CCN(Cc2ccc(OC)c(OC)c2)CC1	n	n	n	91	n
CCOC(=O)C(=O)N1CCC(C(=O)OC)CC1	n	n	n	n	n
O=C(Oc1ccccc1)c1cccc2cccnc12	n	n	n	94.3	n
CCSc1nc2ccccc2n1CC(=O)OC	n	n	n	n	n
O=C(Cc1ccc(Cl)cc1)N/N=C/c1ccncc1	n	n	n	n	n
Cc1ccc(C)n1-c1ccc(C(=O)NN)s1	n	n	n	n	n
COc1ccc(Nc2cccc(Cl)c2)c(C(=O)O)c1	n	n	n	51	n
O=C(NCCc1nc2ccccc2[nH]1)/C(=C/c1ccc2c(c1)OCO2)NC(=O)c1ccc(Cl)cc1Cl	n	n	n	n	n
Cc1ccc2[nH]c(=O)c(CN(CC3CCCO3)S(=O)(=O)c3c(C)ccc4nsnc34)cc2c1 (stereo not drawn)	n	n	n	95.0	n
O=C(NCCN1CCN(c2ccccc2)CC1)C1CCN(S(=O)(=O)c2cccc3nsnc23)CC1	n	n	n	n	n
COC(=O)NC(NC(=S)Nc1ccc([N+](=O)[O-])cc1)C(Cl)(Cl)Cl (stereo not drawn)	n	n	n	99	n
COc1cc(CNCc2cccnc2)ccc1OCc1ccccc1	n	n	n	96	n
COc1ccc(-c2[nH]c(-c3ccc(F)cc3)nc2SCC(=O)NC2CCCC2)cc1	n	n	n	77	n
CN(C)/C=C/C(=O)c1ccc(-c2ccc(Cl)cc2Cl)o1	n	n	n	n	n
O=S(=O)(c1cccc2cccc(Cl)c12)N1CCCC1	n	n	n	n	n
COc1ccc(C(=O)N/C(=C\c2ccc3c(c2)OCO3)C(=O)Nc2cccc(C(=O)O)c2)cc1	n	n	n	n	n
CC(C)c1ccccc1NC(=S)NC1CCN(Cc2ccccc2)CC1	n	n	n	74	n
CCOc1ccccc1CN(CCc1ccc2c(c1)OCO2)Cc1ccccn1	n	n	n	82.5	n
COc1cccc(N=C(N)N)c1	n	n	n	n	n
O=[N+]([O-])c1cccnc1NCc1cccs1	n	n	n	n	n
CCN(CC)S(=O)(=O)c1cccc(C(=O)N/N=C(\C)c2ccc(O)cc2O)c1	n	n	n	68	n
CSCCC(NS(=O)(=O)/C=C/c1ccccc1)C(=O)O (stereo not drawn)	n	n	n	n	n
CCOc1cccc(CNn2cnnc2)c1OCc1ccccc1Cl	n	n	n	n	n
SMILES	ABCB1 block	WT yeast gro inh	ABCG2 inh	Lmaj promast	RAM inhibit
Cc1ccc(OCCCNCCO)c(Br)c1	n	n	n	72.7	n
COc1cc(-c2nc(-c3ccc4c(c3)-c3ccccc3S4(=O)=O)c(-c3ccccc3)[nH]2)cc(OC)c1OC	n	n	n	98.9	n
C/C(O)=C(/C=NCC(=O)O)C(=O)Nc1nccs1	n	n	n	n	n
CN1C2C=C(N(CCc3c[nH]c4ccccc34)C(=O)c3ccc(Cl)cc3)CC1CC2 (stereo not drawn)	n	n	n	100.6	n
Cc1ccc2c(c1)c1c(n2CC(O)Cn2nc(C)c(Br)c2C)CCCC1 (stereo not drawn)	n	76.2	n	n	n
CC(C)CC(=O)Nc1ccc(C(=O)CN2CCC(C)CC2)cc1	n	n	n	n	n
CCc1ccc(NC(=S)NCc2ccccc2)cc1	n	70	n	n	n
O=[N+]([O-])c1ccc(/C=C/C2=NN(c3ccccc3)C(c3ccco3)C2)o1 (stereo not drawn)	n	n	n	n	n
CCC(C)NCCCOc1c(C)cc(C)cc1Br (stereo not drawn)	n	n	n	99.4	n
Cc1ccnn1Cc1cc(C(=O)O)c2ccccc2n1	n	n	n	n	n
O=C(c1cc2c(s1)CCCC2)N1CCN(S(=O)(=O)c2ccccc2C(F)(F)F)CC1	n	n	n	77	n

Screening results (PubChem)
